Rows were chosen to be rich in hits. Some 1.5% of all compounds tested hit in one or more screens of this group.
Wee1 stabilizer = Wee1 degradation inhibitors, primary screen, cell-based, HeLa, Wee1K328M-luciferase, luminescence; 1.2% of 220,000 active; reporter increase, % at 5 µM; AID 1321, 2008; HeLa Luc-Wee1K328M stability; 100% = proteasome inhibitor MG132 effect;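 active = activation above the mean of all tested compounds plus 3 SD, set per screening run, cut at about 8.8% in these data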;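 note: cells exposed to compound for 20 h before luminescence read; 0% = DMSO alone and 100% = MG132 at 30 µM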
Target sequence (P30291 whole entry K328M): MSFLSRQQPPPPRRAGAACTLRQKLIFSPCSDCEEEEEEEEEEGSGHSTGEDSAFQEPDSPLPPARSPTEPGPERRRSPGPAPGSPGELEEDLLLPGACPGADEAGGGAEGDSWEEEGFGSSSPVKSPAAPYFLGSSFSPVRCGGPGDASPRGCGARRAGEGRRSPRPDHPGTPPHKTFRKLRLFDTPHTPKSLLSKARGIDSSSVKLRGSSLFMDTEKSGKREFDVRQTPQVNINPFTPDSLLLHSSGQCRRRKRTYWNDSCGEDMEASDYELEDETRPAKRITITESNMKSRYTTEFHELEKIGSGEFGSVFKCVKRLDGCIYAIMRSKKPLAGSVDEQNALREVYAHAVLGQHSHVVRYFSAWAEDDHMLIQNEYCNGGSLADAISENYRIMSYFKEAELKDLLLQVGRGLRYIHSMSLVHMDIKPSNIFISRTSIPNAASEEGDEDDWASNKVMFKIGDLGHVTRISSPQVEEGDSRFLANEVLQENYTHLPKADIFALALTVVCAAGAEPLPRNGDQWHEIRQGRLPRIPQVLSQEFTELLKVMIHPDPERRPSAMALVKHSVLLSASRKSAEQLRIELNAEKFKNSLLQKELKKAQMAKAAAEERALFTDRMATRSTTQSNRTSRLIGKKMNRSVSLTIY
Hsp70 activator = Hsp70 transcriptional activators, primary screen, cell-based, HeLa, Hsp70 promoter luciferase, luminescence, 10 µM; HeLa Hsp70 promoter luciferase reporter; scaled: vehicle 0, proteasome-inhibitor control 100%; activation, % at 10 µM; 0.04% of 200,000 active; AID 1203, 2008;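 active = activation above the mean across all tested compounds plus 3 SD, cutoff set per campaign, cut at about 5.5% in these data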;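 note: 100% = MG132 at 30 µM as the positive control and 0% = DMSO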
Mdm2 ligase inh = MDM2-luciferase reporter signal enhancers, primary screen, MDM2 E3 ligase inhibitor project, cell-based, luminescence, 1536-well; 0.11% of 210,000 active; cell-based MDM2 ubiquitination luciferase reporter, 2 h; 0 = plate control, 100 = twice control, blank-subtracted; signal enhancement, % at 5 µM; E3 ubiquitin-protein ligase Mdm2 (Homo sapiens), Q00987;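 active = signal enhancement of 30% or more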;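 note: luminescence tracks abundance of the self-degrading MDM2-luciferase fusion protein; higher signal means inhibition of MDM2 E3 ligase activity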
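Test system: stable mammalian line carrying autodegrading MDM2–luciferase fusion reporter; quantity: 2000 cells in each well; times: 4 h cell settling then 2 h compound exposure, 37 °C; detection: luminescence with SteadyLite reagent, 15 min at room temperature; evaluation: percent signal gain over controls, blank-subtracted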
Pf gametocyte = late stage P. falciparum gametocyte viability inhibitors, primary screen, ATP luminescence, HTS | 0.065% of 150,000 active | P. falciparum stage V gametocytes, 24 h | inhibition, % at 10.9 µM;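 active = inhibition above the mean plus 3 SD of compounds within the control limits, set per campaign, cut at about 38% in these data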;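 note: 0% = DMSO wells and 100% = medium only without gametocytes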
m-calpain inh = inhibitors of pig calpain II, primary screen, biochemical, fluorogenic peptide substrate, 1536-well; 0.37% of 220,000 active; purified calpain II, 30 min; inhibition, % at 16 µM;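 active = inhibition above about 50%, limit read from the data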
Wee1 degr conf = Wee1 degradation inhibitors, confirmation, cell-based, HeLa, Wee1K328M-luciferase, luminescence, triplicate. HeLa Luc-Wee1K328M degradation; vehicle 0%, proteasome-blocked wells 100%. activation, % at 5 µM. AID 1410, 2008. 4% of 1,100 active. shares compounds with Wee1 stabilizer; in the data active = activation above about 8.9%
An asterisk follows results filed as active.

How did Clc1cccc(NCc2ccccc2)n1 do in these assays?
Wee1 stabilizer: 26.9*; Hsp70 activator: 0.3; Mdm2 ligase inh: -19.1; Pf gametocyte: 18.8; m-calpain inh: 23.6; Wee1 degr conf: -0.6

Results for Clc1ccc(/C=C\c2nccc3c2[nH]c2ccccc23)cc1 ?
Wee1 stabilizer: 11.7*; Hsp70 activator: 0.3; Mdm2 ligase inh: -7.8; Pf gametocyte: 0.0; m-calpain inh: -149.0; Wee1 degr conf: 0.8

Results for CCCCCCCC(=O)N1c2ccccc2NC(=O)C1CC(=O)Nc1ccc(C(=O)O)cc1 (stereo not given) ?
Wee1 stabilizer: 0.0; Mdm2 ligase inh: -0.7; Pf gametocyte: 1.5; m-calpain inh: -23.2

What do the screens show for `Fc1cccc(CCN2CCNC[C@@H]2CC2CCCCC2)c1`?
Pf gametocyte: 1.7

How did Cc1ccccc1-n1cc(-c2ccc(Br)cc2)nc1SCC(N)=O do in these assays?
Wee1 stabilizer: 13.2*; Mdm2 ligase inh: -17.9; Pf gametocyte: 7.8; m-calpain inh: 29.5; Wee1 degr conf: 2.7

How did CSc1ccc(/C=N/n2c(Cc3ccc(Br)cc3)n[nH]c2=S)cc1 do in these assays?
Wee1 stabilizer: 11.1*; Hsp70 activator: 0.1; Mdm2 ligase inh: -0.9; Pf gametocyte: 3.9; m-calpain inh: -10.0; Wee1 degr conf: 6.0

How did Cc1ccc(C(C)C)c(OCC#CCN2CCOCC2)c1 do in these assays?
Pf gametocyte: 3.9

How did CC(=O)c1cccc2c(O)c(C3=Nc4ccccc4C3=O)[nH]c12 do in these assays?
Wee1 stabilizer: 0.8; Hsp70 activator: 0.3; Mdm2 ligase inh: -56.5; m-calpain inh: 2.2

How did CC1CC(C)CN(CC(=O)NC(c2ccccc2)c2ccccc2)C1 (stereo not given) do in these assays?
Wee1 stabilizer: 12.5*; Hsp70 activator: 0.1; Mdm2 ligase inh: 12.9; m-calpain inh: 40.0; Wee1 degr conf: 0.5

How did O=C(O)COc1ccc(/C=N/NC(=O)/C(=C/C=C/c2ccccc2)NC(=O)c2ccccc2)cc1 do in these assays?
Pf gametocyte: 0.5

What do the screens show for `C[n+]1ccc(C(=O)Nc2ccccc2Cl)cc1`?
Pf gametocyte: -11.6

Results for O=C(OCc1ccccc1)/C(=C(\O)c1ccccc1Br)c1ccc(-c2ccccc2)cn1 ?
Pf gametocyte: -7.0

How did COc1ccc(N(C=O)C(C(=O)Nc2c(C)cccc2C)c2ccccc2)cc1 (stereo not given) do in these assays?
Pf gametocyte: -18.8

How did COc1ccc(Nc2oc(-c3ccc(OC)cc3)nc2C#N)cc1 do in these assays?
Wee1 stabilizer: 11.5*; Mdm2 ligase inh: -6.0; Pf gametocyte: 12.3; m-calpain inh: -7.2; Wee1 degr conf: 9.6*

How did C[C@H](CO)N1C[C@H](C)[C@@H](CN(C)S(C)(=O)=O)Oc2c(NC(=O)c3ccncc3)cccc2C1=O do in these assays?
Pf gametocyte: -9.3

How did O=C(c1ccc(NC(=O)C2(c3ccccc3)CCCC2)cc1)N1CCOCC1 do in these assays?
Wee1 stabilizer: 27.0*; Mdm2 ligase inh: -5.1; Pf gametocyte: 17.0; m-calpain inh: 25.9; Wee1 degr conf: -2.0

Results for Cc1cccc(NC(=O)c2ccc(NCC3CCCO3)c([N+](=O)[O-])c2)n1 (stereo not given) ?
Wee1 stabilizer: 11.3*; Hsp70 activator: -0.5; Mdm2 ligase inh: -11.2; m-calpain inh: 11.7; Wee1 degr conf: 5.1

What do the screens show for `C/C(=N\NC(=O)c1csc(C)c1C)c1ccc(Cl)s1`?
Wee1 stabilizer: 11.7*; Hsp70 activator: 0.2; Mdm2 ligase inh: -25.5; m-calpain inh: -0.2; Wee1 degr conf: 2.0

Results for CC1CC(C)CN(C(=O)c2ccc3c(c2)N(Cc2ccccc2)CCS3)C1 (stereo not given) ?
Wee1 stabilizer: 12.7*; Hsp70 activator: -0.2; Mdm2 ligase inh: -4.5; m-calpain inh: -95.3; Wee1 degr conf: 0.0

Results for CCOc1cc(C(=S)N2CCOCC2)cc(Br)c1OS(=O)(=O)c1ccccc1 ?
Pf gametocyte: -22.0

What do the screens show for `O=C(N/N=C/C1=Cc2ccccc2OC1)c1ccncc1`?
Wee1 stabilizer: 12.9*; Mdm2 ligase inh: -1.0; Pf gametocyte: 3.6; m-calpain inh: -30.7; Wee1 degr conf: -0.8

What do the screens show for `Cc1ccc(/C=C/C(=O)c2ccc(O)cc2)cc1`?
Wee1 stabilizer: 16.7*; Mdm2 ligase inh: -13.8; Pf gametocyte: -18.2; m-calpain inh: 10.4; Wee1 degr conf: -0.4

Results for CCn1c(SCCN2CCCCC2)nc2c1c(=O)n(C)c(=O)n2C ?
Pf gametocyte: -13.7

How did CNC(=S)NCc1ccc2[nH]c3c(c2c1)CCCC3 do in these assays?
Wee1 stabilizer: 11.3*; Hsp70 activator: 0.1; Mdm2 ligase inh: -4.7; Pf gametocyte: -17.6; m-calpain inh: -16.2; Wee1 degr conf: -0.1

Results for Cc1ccc(Oc2ccc(-c3nc(N)nc(N)n3)cc2)cc1C ?
Wee1 stabilizer: -2.8; Hsp70 activator: -0.2; Mdm2 ligase inh: -1.4; m-calpain inh: -2.3

How did CCCCS(=O)(=O)N1CCCC(C(=O)Oc2ccc(Cl)cc2)C1 (stereo not given) do in these assays?
Pf gametocyte: 4.4

What do the screens show for `CCc1ccc(/C=C/C(=O)C2C(=O)c3ccccc3C2=O)cc1`?
Wee1 stabilizer: -2.3; Hsp70 activator: -0.2; Mdm2 ligase inh: -73.5; m-calpain inh: -31.8

How did CCN1C(=O)c2cccc3c(NC(=O)c4ccc(S(=O)(=O)N(C)C)cc4)ccc1c23 do in these assays?
Wee1 stabilizer: 11.3*; Hsp70 activator: 0.0; Mdm2 ligase inh: -15.5; Pf gametocyte: -1.2; m-calpain inh: 19.2; Wee1 degr conf: 5.0

What do the screens show for `O=C(NCc1ccccc1Cl)c1cc2ccccc2oc1=O`?
Pf gametocyte: 2.8

Results for O=C(N/N=C/C=C/c1ccccc1)c1ccc(Br)cc1 ?
Wee1 stabilizer: 0.2; Hsp70 activator: -0.3; Mdm2 ligase inh: -16.1; m-calpain inh: -31.6

High-throughput results: PubChem BioAssay, several laboratories
